# This excerpt belongs to a sample that is enriched for hits.
# UPR CHOP act = apoptotic UPR (CHOP) activation; hit rate 0.34% among 330,000; activation, % at 10 µM; AID 449763; CHO-CHOP luciferase reporter, luminescence; percent of tunicamycin response over DMSO baseline;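 active = at 10 µM dose, activation of 40% or more, normalized to positive control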;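 note: 100% = tunicamycin at 10 µg/mL and 0% = DMSO alone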
#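 Assay system: CHO-CHOP cells, stable luciferase reporter of PERK-eIF2a-CHOP signalling / Buffer or medium: F12 plus 10% serum / Compound dosing: one dose, 10 µM in 0.5% DMSO / Times: 6 h compound treatment, 37 °C / Technique: luciferase luminescence / Read-out: % reporter activation, DMSO baseline versus tunicamycin full activation / Benchmarks: tunicamycin and DMSO controls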
# 697 NFkB inh = lowers PMA/ionomycin-induced NF-kB signal in 697 B cells | 697 B-cell NF-kB luciferase reporter, 16 h | inhibition, % at 4 µM | hit rate 0.33% among 330,000 | AID 435022; in the data active = inhibition above about 35%
# UPR XBP1 act = activators of adaptive arm of unfolded protein response (XBP1). CHO-XBP1 luciferase reporter, IRE1-XBP1 UPR activation, luminescence; percent of tunicamycin response, DMSO as zero. activation, % at 20 µM. hit rate 0.33% among 330,000. AID 463104;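 active = versus positive control, 20 µM dose yields 30% or more activation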;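 note: 100% = tunicamycin at 10 µg/mL and 0% = DMSO only wells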
#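 Material: CHO-XBP1 cells stably carrying IRE1-XBP1-driven luciferase reporter / Amount: 1000 cells per well / Compound: 20 µM, 1% DMSO / Times: 6 h treatment, 37 °C / Detection: luciferase luminescence / Measure: % activation of reporter signal versus tunicamycin and DMSO controls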
# CHOP inh = inhibitors of CHOP induction in ER stress response | hit rate 3.8% among 220,000 | inhibition, % at 10 µM | CHO-K1 CHOP-promoter luciferase, tunicamycin-induced, 15-18 h;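 active = compounds that reduced the stress-induced luciferase reporter signal by more than about 70% of percent inhibition, limit read from the data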;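 note: 0% = tunicamycin plus vehicle and 100% = wells without tunicamycin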
# Jurkat NFkB inh = lowers PMA/ionomycin-induced NF-kB signal in Jurkat cells | PMA/ionomycin-induced NF-kB luciferase reporter, luminescence | inhibition, % at 4 µM | hit rate 0.53% among 330,000; in the data active = inhibition above about 50%
# Jurkat NFkB conf = inhibitors of the PMA/ionomycin-induced NF-kB reporter in Jurkat cells, retest; shares compounds with Jurkat NFkB inh; Jurkat NF-kB luciferase, 16 h; inhibition, % at 4 µM; hit rate 27% among 2,700; AID 435020;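 active = inhibition reaching about 45% at 4 µM in either replicate, limit read from the data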;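 note: plate controls were PMA/ionomycin stimulated DMSO wells for no effect and unstimulated DMSO wells for full effect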
# 697 NFkB conf = lowers PMA/ionomycin-induced NF-kB signal in 697 B cells. shares compounds with 697 NFkB inh. 697 B-cell NF-kB luciferase, 16 h. inhibition, % at 4 µM. hit rate 35% among 2,000; in the data active = inhibition mostly above about 28%, no sharp cut-off; inactive = mostly below about 22%
# * hit, by the source's call; i = inactive; . = no result shown.
SMILES,UPR CHOP act,697 NFkB inh,UPR XBP1 act,CHOP inh,Jurkat NFkB inh,Jurkat NFkB conf,697 NFkB conf
CC(=O)c1ccc(NC(=O)c2noc3c2CCCCC3)cc1,4.8,-120.6,-1.3,-12.8,-164.7,-96.4,.
CN(C)c1ccc(-c2n(C)c3ccccc3[n+]2C)cc1,1.8,42.4*,0.3,-3.6,75.6*,60.2*,57.0*
CC(=Nc1ccc(C)cc1C)c1sc2ccccc2c1O,4.8,-172.6,-2.4,31.6,-202.5,-39.6,.
COC(=O)c1ccc2nc(NC(=O)C(C)C)sc2c1,4.6,-128.6,3.0,-21.8,-70.3,.,.
COc1ccccc1N(Cc1ccccc1)S(=O)(=O)c1cccc(C(=O)Nc2cc(C)ccn2)c1,-3.0,-412.0,-7.3,.,-94.1,.,-445.5
CC(=O)c1ccc(N=Nc2ccc(C)cc2)cc1,-1.8,-258.9,-7.4,56.8,-76.2,.,-359.8
Cn1c(-c2ccccc2F)cc2onc(-c3ccccc3)c2c1=O,0.1,-348.8,-2.4,.,-232.3,-97.6,-402.8
O=C(Nc1nc2ccccc2[nH]1)c1cccc(Br)c1,5.6,-207.2,3.2,.,-151.8,-115.2,.
O=C(NCCOc1ccccc1)c1cc([N+](=O)[O-])ccc1N1CCOCC1,-1.5,-65.9,-1.4,.,59.6*,56.7*,.
CCCn1c(N)c(C(=O)CSc2nnc(N)s2)c(=O)[nH]c1=O,-1.4,10.3,-3.0,.,-13.2,.,.
CCC(=O)NC(c1ccc(C)cc1)c1ccc2cccnc2c1O (centres undefined),23.0,-5.7,17.3,.,55.4*,75.6*,.
CCN1CCN(Cc2ccc(NC(=O)c3ccc(C)c(NC(=O)c4nccn4C)c3)cc2C(F)(F)F)CC1,-0.5,-8.2,-1.9,54.9,-20.4,.,.
O=C(Oc1ccc(-c2cnc3ccccc3n2)cc1)c1ccco1,3.9,-154.3,2.9,49.9,-162.4,-81.5,.
COC(=O)c1[nH]c2ccc(Br)cc2c1NC(=O)CN1CCN(C2CCCCC2)CC1,8.2,-0.6,8.0,16.1,68.3*,45.6*,.
Cn1cccc1/C=C1\CCc2ccccc2C1=O,-2.5,-399.8,-5.5,47.5,-162.1,-2.4,-57.5
CC(=O)Nc1cn(-c2ccccc2)nc1-c1ccccc1,1.9,-3.0,2.4,0.2,-16.6,.,.
Nc1nonc1-n1nnc(C(=O)N/N=C/c2ccc(Cl)cc2Cl)c1CN1CCOCC1,0.1,5.3,-0.5,.,-15.5,.,.
CCCCCc1ccc(OCCC[n+]2ccccc2)c(CCCCC)c1,0.2,60.1*,4.8,9.4,62.7*,54.9*,56.7*
COC(=O)c1ccc(CSc2nc3ccccc3o2)cc1,-3.1,-11.8,-1.3,44.0,-103.6,.,.
c1ccc2sc(-c3ccc4c(c3)OCO4)nc2c1,-4.5,-361.4,-6.1,12.2,-143.7,.,-241.7
O=C(CCCc1c[nH]c2ccccc12)Nc1ccc(S(=O)(=O)Nc2ncccn2)cc1,0.8,-0.6,-3.2,7.8,-6.2,.,.
CCCCCNC(=O)c1ccc2c(=O)n(CC3CCCO3)c(=O)[nH]c2c1 (centres undefined),-0.4,103.6*,0.0,3.4,98.8*,43.7,60.2*
COc1cccc(CN(C)S(=O)(=O)c2c(C)noc2C)c1OC,-1.3,-3.9,-5.9,.,-9.9,.,.
CCCCC(=O)NC(c1ccc(Cl)cc1Cl)c1ccc2cccnc2c1O (centres undefined),0.3,-25.2,-1.5,.,51.0*,75.1*,.
O=C(OCC(=O)N1CCC(c2ccccc2)=N1)c1ccc(Cl)s1,2.3,6.0,1.1,.,-172.5,7.0,.
SMILES,UPR CHOP act,697 NFkB inh,UPR XBP1 act,CHOP inh,Jurkat NFkB inh,Jurkat NFkB conf,697 NFkB conf
Cn1nc(CC(=O)Nc2ccc3c(c2)CCC3)c2ccccc2c1=O,8.1,41.4*,0.7,64.8,59.4*,67.5*,46.9*
C=CCn1c(SCC(=O)NC2CC2)nnc1-c1cccs1,1.9,23.6,-6.7,.,-1.0,.,.
COc1ccc2[nH]c3c(c2c1)CCn1c-3nc2ccccc2c1=O,1.7,-487.5,-3.1,70.8*,-181.0,-126.6,-317.9
Nc1ccc(C(=O)OCc2nc3cc4ccccc4cc3[nH]2)cc1,2.9,i,-3.5,-1.7,-41.9,.,-381.4
Cc1cccc(N2CCN(C(=O)COc3cc4oc(=O)cc(C)c4cc3Cl)CC2)c1C,0.9,-26.4,-4.6,.,54.2*,8.3,.
CCOC(=O)c1ccc2ncc(C(=O)OCC)c(NCCN3CCOCC3)c2c1,0.1,-14.2,-2.6,.,2.3,.,.
Cc1nn(-c2ccccc2)c(C)c1/C=N/NC(=O)c1cc(-c2cccs2)[nH]n1,4.4,45.2*,11.0,-20.3,53.3*,56.8*,51.0*
S=C(NCCCN1CCOCC1)N1CCN(c2nc(-c3ccc(Cl)cc3)cs2)CC1,6.7,21.2,27.7,87.6*,51.3*,20.5,.
CC1(C)CC(N2CCCC2)=CC(=[N+]2CCCCCC2)C1,-0.9,71.1*,2.0,32.6,57.0*,63.2*,50.6*
Cc1ccc(C(=O)O/N=C(\N)Cc2cccs2)c(Cl)c1,2.5,-253.2,-0.5,.,-153.4,-82.3,-282.3
CCC(=O)O/N=C(\N)c1ccc(Oc2cc(C)c(Cl)c(C)c2)c([N+](=O)[O-])c1,-1.6,-11.8,-0.7,44.9,53.5*,3.9,.
NS(=O)(=O)c1ccc(NC(=O)COC(=O)COc2cccc(C(F)(F)F)c2)cc1,3.2,-11.2,0.8,6.7,-2.5,.,.
CCN(CC(=O)Nc1ccc2c(c1)OCO2)Cc1nc2ccccc2c(=O)[nH]1,-1.3,-8.0,0.8,7.5,2.1,.,.
CC(C)(C)C(=O)/C(=C/c1ccncc1)n1cncn1,25.4,37.3*,-6.1,84.6*,54.2*,31.1,42.1*
COc1cc([C@@H]2c3cc4c(cc3[C@H](O)[C@H]3COC(=O)[C@H]23)OCO4)cc(OC)c1OC,0.1,-326.8,5.7,.,72.5*,62.3*,-96.4
COC(=O)c1cc(OC)c(OC)cc1NC(=S)NC(=O)c1ccco1,5.9,-18.0,0.7,.,85.5*,-2.2,.
O=C(COc1ccc(C(=O)c2ccccc2)cc1)NCc1ccc(F)cc1,-1.4,-3.9,0.9,38.8,68.8*,41.3,.
O=C(CCOc1ccccc1)Nc1ccnn1C1CCN(Cc2ccccc2)CC1,-1.0,4.8,-4.5,.,-1.4,.,.
COc1ccc(-c2c[n+]3c(n2-c2ccc(C)cc2)CCCCC3)cc1,2.2,51.0*,-1.7,48.0,79.3*,60.9*,65.2*
CCCCOC(=O)c1ccc(NC(=O)C(=O)CC(=O)c2ccc(OC)cc2)cc1,11.7,-5.0,2.9,.,-1.2,.,.
Cc1ccc(S(=O)(=O)CCC(=O)OCC(=O)N(Cc2ccccc2)C(C)C)cc1,-0.6,16.6,0.0,.,1.9,.,.
CCOc1ccc(-n2c(-c3ccc(OC)cc3)c[n+]3c2CCCCC3)cc1,0.2,56.8*,2.7,45.6,73.0*,58.2*,65.0*
